Data set [1] concerns the target T1, human sulfite oxidase (HSO, human SO) (Homo sapiens, UniProt P51687).
T1 sequence (P51687 80-545): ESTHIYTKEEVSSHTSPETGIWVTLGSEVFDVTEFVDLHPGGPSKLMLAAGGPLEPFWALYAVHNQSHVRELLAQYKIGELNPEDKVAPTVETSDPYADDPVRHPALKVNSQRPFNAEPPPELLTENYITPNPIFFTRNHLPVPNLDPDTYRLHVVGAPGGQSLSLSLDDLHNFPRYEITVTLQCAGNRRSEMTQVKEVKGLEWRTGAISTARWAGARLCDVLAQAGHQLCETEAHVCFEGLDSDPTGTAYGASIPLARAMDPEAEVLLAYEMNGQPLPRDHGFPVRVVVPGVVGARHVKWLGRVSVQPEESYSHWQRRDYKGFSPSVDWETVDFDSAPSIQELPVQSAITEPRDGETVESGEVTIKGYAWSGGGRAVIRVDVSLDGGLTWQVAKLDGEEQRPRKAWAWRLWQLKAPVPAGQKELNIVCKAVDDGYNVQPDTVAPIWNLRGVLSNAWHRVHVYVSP
The experiment in a line: stopped-flow heme reduction. It is filed as biochemical. The conditions noted are these: read-out: Kd^sulfite; pH 8.5, 25 °C, anaerobic, no cyt c. In short, it runs like this:
(§1)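 Recombinant enzyme expressed in E. coli TP1000 and purified. Anaerobic stopped-flow at 25 °C (dead-time <1.5 ms, 10 mm path), with argon-sparged solutions prepared in an anaerobic chamber. Enzyme at 0.3–0.8 μM was mixed with varied sulfite, no cyt c. Heme Soret change followed at 425 or 430 nm. Traces were fitted to single or double exponentials for kobs, then kobs versus sulfite fitted hyperbolically for kred and Kd.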

The target in data set [2] is T2, human sulfite oxidase (HSO, human SO) (Homo sapiens, UniProt P51687, R529M).
T2 sequence (P51687 80-545 R529M): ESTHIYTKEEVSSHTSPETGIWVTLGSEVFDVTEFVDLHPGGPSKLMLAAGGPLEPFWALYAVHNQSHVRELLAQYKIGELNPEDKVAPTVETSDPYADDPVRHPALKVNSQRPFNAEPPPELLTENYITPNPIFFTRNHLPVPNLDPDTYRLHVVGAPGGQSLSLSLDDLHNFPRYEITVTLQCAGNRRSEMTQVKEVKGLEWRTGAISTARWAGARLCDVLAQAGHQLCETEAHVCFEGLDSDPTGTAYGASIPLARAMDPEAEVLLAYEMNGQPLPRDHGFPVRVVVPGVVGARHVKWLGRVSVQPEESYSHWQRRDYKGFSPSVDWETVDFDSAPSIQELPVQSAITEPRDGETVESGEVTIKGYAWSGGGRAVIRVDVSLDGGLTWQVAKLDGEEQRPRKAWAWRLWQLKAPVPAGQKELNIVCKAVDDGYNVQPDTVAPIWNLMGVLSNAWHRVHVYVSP
The experiment in a line: stopped-flow heme reduction. To be noted: read-out: Kd^sulfite; pH 8.5, 25 °C, anaerobic, no cyt c. It is filed as biochemical. In short, it runs like this:
as §1

Data set [3] deals with T3, human sulfite oxidase (HSO, human SO) (Homo sapiens, UniProt P51687, R529Q).
T3 sequence (P51687 80-545 R529Q): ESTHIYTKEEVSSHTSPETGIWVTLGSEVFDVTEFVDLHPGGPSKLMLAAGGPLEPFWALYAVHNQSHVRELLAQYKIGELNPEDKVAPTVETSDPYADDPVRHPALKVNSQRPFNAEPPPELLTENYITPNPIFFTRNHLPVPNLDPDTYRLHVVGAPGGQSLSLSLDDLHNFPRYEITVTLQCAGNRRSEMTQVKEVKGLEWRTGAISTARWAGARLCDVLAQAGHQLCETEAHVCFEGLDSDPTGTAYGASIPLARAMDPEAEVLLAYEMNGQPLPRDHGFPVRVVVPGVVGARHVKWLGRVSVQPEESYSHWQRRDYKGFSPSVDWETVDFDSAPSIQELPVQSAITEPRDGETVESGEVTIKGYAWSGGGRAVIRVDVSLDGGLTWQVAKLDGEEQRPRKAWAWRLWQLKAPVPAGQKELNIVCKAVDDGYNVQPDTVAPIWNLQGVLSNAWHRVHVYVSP
The experiment in a line: stopped-flow heme reduction. The format is biochemical. To be noted: read-out: Kd^sulfite; pH 8.5, 25 °C, anaerobic, no cyt c. In short, it runs like this:
as §1

The target in data set [4] is T4, chicken sulfite oxidase (CSO, recombinant chicken SO) (Gallus gallus, UniProt P07850).
T4 sequence (P07850 1-459): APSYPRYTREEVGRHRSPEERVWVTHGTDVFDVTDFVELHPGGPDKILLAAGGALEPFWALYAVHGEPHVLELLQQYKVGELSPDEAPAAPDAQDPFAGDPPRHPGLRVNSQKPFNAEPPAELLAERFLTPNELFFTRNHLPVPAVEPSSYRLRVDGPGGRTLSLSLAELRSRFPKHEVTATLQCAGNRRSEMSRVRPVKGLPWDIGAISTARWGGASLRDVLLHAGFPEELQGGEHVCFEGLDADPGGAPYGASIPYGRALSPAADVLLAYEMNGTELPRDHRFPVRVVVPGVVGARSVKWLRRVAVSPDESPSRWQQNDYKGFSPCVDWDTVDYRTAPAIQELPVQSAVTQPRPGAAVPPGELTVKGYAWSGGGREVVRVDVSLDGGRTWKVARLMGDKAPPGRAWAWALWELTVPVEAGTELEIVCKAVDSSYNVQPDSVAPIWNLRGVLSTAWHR
The experiment in a line: steady-state cytochrome c reduction at […] nm. The format is biochemical. To be noted: read-out: Km^sulfite; pH 8.5, 25 °C, horse heart cyt c.

Substrate in data set [5]: O=S(O)O
Kind of data set: purified protein. The format is biochemical, Homo sapiens. To be noted: pH 8.5, 25 °C, horse heart cyt c.

Substrate in data set [6]: O=[N+]([O-])O
Kind of data set: purified protein. The format is biochemical, Homo sapiens. To be noted: pH 8.5, 25 °C, anaerobic, dithionite-reduced methyl viologen.

Our source for the Kd, Km and kcat values is PMC3282045 (Biochemistry, 2012).

The term Kd denotes a measure of binding affinity in units of concentration. One may read the Km as the substrate concentration at which the rate is half of its maximum. Regarding `O=S(O)O` [sulfite], the values for the Kd in data set [1], in data set [2] and in data set [3] were 6.72 µM, 73.4 µM and 227 µM, respectively. Further, the Km in data set [4] came out at 8.53 µM.

B1: human sulfite oxidase (HSO, human SO) (Homo sapiens; V531M) (protein)
chain: ESTHIYTKEEVSSHTSPETGIWVTLGSEVFDVTEFVDLHPGGPSKLMLAAGGPLEPFWALYAVHNQSHVRELLAQYKIGELNPEDKVAPTVETSDPYADDPVRHPALKVNSQRPFNAEPPPELLTENYITPNPIFFTRNHLPVPNLDPDTYRLHVVGAPGGQSLSLSLDDLHNFPRYEITVTLQCAGNRRSEMTQVKEVKGLEWRTGAISTARWAGARLCDVLAQAGHQLCETEAHVCFEGLDSDPTGTAYGASIPLARAMDPEAEVLLAYEMNGQPLPRDHGFPVRVVVPGVVGARHVKWLGRVSVQPEESYSHWQRRDYKGFSPSVDWETVDFDSAPSIQELPVQSAITEPRDGETVESGEVTIKGYAWSGGGRAVIRVDVSLDGGLTWQVAKLDGEEQRPRKAWAWRLWQLKAPVPAGQKELNIVCKAVDDGYNVQPDTVAPIWNLRGMLSNAWHRVHVYVSP
The kcat is the number of substrate molecules converted per active site and unit of time at saturation. As to B1, in the data set “purified protein [5]”, the Michaelis-Menten constant (Km) is 3.54 µM and the kcat was determined as 15.8 s⁻¹.

B2: human sulfite oxidase (HSO, human SO) (Homo sapiens) (protein)
chain: ESTHIYTKEEVSSHTSPETGIWVTLGSEVFDVTEFVDLHPGGPSKLMLAAGGPLEPFWALYAVHNQSHVRELLAQYKIGELNPEDKVAPTVETSDPYADDPVRHPALKVNSQRPFNAEPPPELLTENYITPNPIFFTRNHLPVPNLDPDTYRLHVVGAPGGQSLSLSLDDLHNFPRYEITVTLQCAGNRRSEMTQVKEVKGLEWRTGAISTARWAGARLCDVLAQAGHQLCETEAHVCFEGLDSDPTGTAYGASIPLARAMDPEAEVLLAYEMNGQPLPRDHGFPVRVVVPGVVGARHVKWLGRVSVQPEESYSHWQRRDYKGFSPSVDWETVDFDSAPSIQELPVQSAITEPRDGETVESGEVTIKGYAWSGGGRAVIRVDVSLDGGLTWQVAKLDGEEQRPRKAWAWRLWQLKAPVPAGQKELNIVCKAVDDGYNVQPDTVAPIWNLRGVLSNAWHRVHVYVSP
For the molecule B2, the results for the Km in the data set “purified protein [6]” and in “purified protein [5]” were 43000 µM and 8.25 µM, respectively. For the same molecule, the results for the kcat in “purified protein [6]” and in the data set “purified protein [5]” were less than 0.1 s⁻¹ and 26.9 s⁻¹, respectively.

B3: human sulfite oxidase (HSO, human SO) (Homo sapiens; R529M/Y400N) (protein)
chain: ESTHIYTKEEVSSHTSPETGIWVTLGSEVFDVTEFVDLHPGGPSKLMLAAGGPLEPFWALYAVHNQSHVRELLAQYKIGELNPEDKVAPTVETSDPYADDPVRHPALKVNSQRPFNAEPPPELLTENYITPNPIFFTRNHLPVPNLDPDTYRLHVVGAPGGQSLSLSLDDLHNFPRYEITVTLQCAGNRRSEMTQVKEVKGLEWRTGAISTARWAGARLCDVLAQAGHQLCETEAHVCFEGLDSDPTGTAYGASIPLARAMDPEAEVLLAYEMNGQPLPRDHGFPVRVVVPGVVGARHVKWLGRVSVQPEESYSHWQRRDNKGFSPSVDWETVDFDSAPSIQELPVQSAITEPRDGETVESGEVTIKGYAWSGGGRAVIRVDVSLDGGLTWQVAKLDGEEQRPRKAWAWRLWQLKAPVPAGQKELNIVCKAVDDGYNVQPDTVAPIWNLMGVLSNAWHRVHVYVSP
Regarding B3, in the data set “purified protein [5]”, the Km amounted to 42990 µM and the kcat is 1.42 s⁻¹.

B4: human sulfite oxidase (HSO, human SO) (Homo sapiens; Y400N) (protein)
chain: ESTHIYTKEEVSSHTSPETGIWVTLGSEVFDVTEFVDLHPGGPSKLMLAAGGPLEPFWALYAVHNQSHVRELLAQYKIGELNPEDKVAPTVETSDPYADDPVRHPALKVNSQRPFNAEPPPELLTENYITPNPIFFTRNHLPVPNLDPDTYRLHVVGAPGGQSLSLSLDDLHNFPRYEITVTLQCAGNRRSEMTQVKEVKGLEWRTGAISTARWAGARLCDVLAQAGHQLCETEAHVCFEGLDSDPTGTAYGASIPLARAMDPEAEVLLAYEMNGQPLPRDHGFPVRVVVPGVVGARHVKWLGRVSVQPEESYSHWQRRDNKGFSPSVDWETVDFDSAPSIQELPVQSAITEPRDGETVESGEVTIKGYAWSGGGRAVIRVDVSLDGGLTWQVAKLDGEEQRPRKAWAWRLWQLKAPVPAGQKELNIVCKAVDDGYNVQPDTVAPIWNLRGVLSNAWHRVHVYVSP
In the case of B4, in “purified protein [5]”, the Km amounted to 850 µM and the kcat stood at 16.91 s⁻¹.
